In ChEMBL document CHEMBL3046016, “Antifeedant and growth inhibitory effects of some neo-clerodane diterpenoids isolated from Clerodendron species (Verbenaceae) on Earias vitella and Spodoptera litura” (2003):

Experiments:
Assay type in all cases: functional
Earias vittella [1] = assay: Insecticidal activity against pupal stage of Earias vitella assessed as pupal mortality at 10 ug/cm3 administered through artificial diet containing Abelmoschus esculentus seed powder (reference value: 8%)
Earias vittella [2] = assay: Insecticidal activity against third-instar larval stage of Earias vitella assessed as larval mortality at 10 ug/cm3 administered through artificial diet containing Abelmoschus esculentus seed powder (reference value: 4%)
Earias vittella [3] = assay: Insecticidal activity against third-instar larval stage of Earias vitella assessed as total larval duration time at 5 ug/cm3 administered through artificial diet containing Abelmoschus esculentus seed powder (reference value: 8.2 +/- 0.48 days)
Earias vittella [4] = assay: Insecticidal activity against pupal stage of Earias vitella assessed as pupal duration time at 10 ug/cm3 administered through artificial diet containing Abelmoschus esculentus seed powder (reference value: 6.4 +/- 0.21 days)
Earias vittella [5] = assay: Insecticidal activity against pupal stage of Earias vitella assessed as pupal weight at 5 ug/cm3 administered through artificial diet containing Abelmoschus esculentus seed powder (reference value: 88.2 +/- 4.01 mg)
Spodoptera litura [6] = assay: Insecticidal activity against adult Spodoptera litura in compound-treated castor leaves assessed as adult emergence at 10 ug/cm2 relative to control
Earias vittella [7] = assay: Insecticidal activity against adult Earias vitella assessed as adult deformity at 10 ug/cm3 administered through artificial diet containing Abelmoschus esculentus seed powder (reference value: 4%)
Spodoptera litura [8] = assay: Insecticidal activity against third-instar larval stage of Spodoptera litura in compound-treated castor leaves assessed as total larval duration time at 5 ug/cm2 (reference value: 12.4 +/- 0.48 days)
Spodoptera litura [9] = assay: Antifeedant activity against third-instar larval stage of Spodoptera litura in compound-treated castor leaves assessed as decrease in diet consumption at 10 ug/cm2 after 24 hr by no-choice leaf disk assay relative to acetone-treated control; parameters: scale not given: the % may be the effect or the level left
Summary of the method: (§1)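 Larvae were reared on castor leaves at 25 ± 2 °C. In a no-choice test, compound in acetone was painted on the abaxial side of castor leaf disks and air-dried. Five freshly molted third-instar larvae, starved 4 h, were placed per Petri dish with wet cotton. There were five replicates. After 24 h, consumed leaf area was read on a leaf area meter. %AF = 100 − (treated/control)×100.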

Earias vittella [10] = assay: Insecticidal activity against adult Earias vitella assessed as adult emergence at 10 ug/cm3 administered through artificial diet containing Abelmoschus esculentus seed powder (reference value: 88%)
Earias vittella [11] = assay: Insecticidal activity against pupal stage of Earias vitella assessed as pupal duration time at 5 ug/cm3 administered through artificial diet containing Abelmoschus esculentus seed powder (reference value: 6.4 +/- 0.21 days)
Spodoptera litura [12] = assay: Insecticidal activity against pupal stage of Spodoptera litura in compound-treated castor leaves assessed as pupal weight at 10 ug/cm2 (reference value: 302.4 +/- 5.9 mg)
Earias vittella [13] = assay: Insecticidal activity against pupal stage of Earias vitella assessed as pupal mortality at 5 ug/cm3 administered through artificial diet containing Abelmoschus esculentus seed powder (reference value: 8%)
Spodoptera litura [14] = assay: Antifeedant activity against third-instar larval stage of Spodoptera litura in compound-treated castor leaves assessed as decrease in diet consumption at 5 ug/cm2 after 24 hr by no-choice leaf disk assay relative to acetone-treated control; parameters: scale not given: the % may be the effect or the level left; summary of the method: as §1
Spodoptera litura [15] = assay: Insecticidal activity against third-instar larval stage of Spodoptera litura in compound-treated castor leaves assessed as larval mortality at 5 ug/cm2 relative to control
Earias vittella [16] = assay: Insecticidal activity against third-instar larval stage of Earias vitella assessed as larval mortality at 5 ug/cm3 administered through artificial diet containing Abelmoschus esculentus seed powder (reference value: 4%)
Earias vittella [17] = assay: Antifeedant activity against third-instar larval stage of Earias vitella assessed as decrease in diet consumption at 5 ug/cm3 administered through artificial diet containing Abelmoschus esculentus seed powder after 24 hr relative to acetone-treated control; parameters: scale not given: the % may be the effect or the level left
Summary of the method: (§2)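 Artificial diet was modified Klein medium with bhendi (Abelmoschus esculentus) seed powder in place of alfalfa. Compound in acetone was mixed into bhendi meal 12 h before diet preparation so the solvent evaporated. One 3 g diet cube was given to five freshly molted third-instar larvae in a muslin-covered container. After 24 h the cubes were weighed. %AF = 100 − (treated/control)×100.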

Spodoptera litura [18] = assay: Insecticidal activity against male adult Spodoptera litura in compound-treated castor leaves assessed as adult longevity time at 5 ug/cm2 (reference value: 9.4 +/- 0.48 days)
Earias vittella [19] = assay: Insecticidal activity against adult Earias vitella assessed as adult deformity at 5 ug/cm3 administered through artificial diet containing Abelmoschus esculentus seed powder (reference value: 4%)
Spodoptera litura [20] = assay: Insecticidal activity against adult Spodoptera litura in compound-treated castor leaves assessed as adult deformity at 10 ug/cm2 relative to control
Spodoptera litura [21] = assay: Insecticidal activity against pupal stage of Spodoptera litura in compound-treated castor leaves assessed as pupal duration time at 10 ug/cm2 (reference value: 9.2 +/- 0.74 days)
Earias vittella [22] = assay: Antifeedant activity against third-instar larval stage of Earias vitella assessed as decrease in diet consumption at 10 ug/cm3 administered through artificial diet containing Abelmoschus esculentus seed powder after 24 hr relative to acetone-treated control; parameters: scale not given: the % may be the effect or the level left; summary of the method: as §2
Spodoptera litura [23] = assay: Insecticidal activity against pupal stage of Spodoptera litura in compound-treated castor leaves assessed as pupal mortality at 10 ug/cm2 relative to control
Spodoptera litura [24] = assay: Insecticidal activity against female adult Spodoptera litura in compound-treated castor leaves assessed as adult longevity time at 5 ug/cm2 (reference value: 10 +/- 0.63 days)
Spodoptera litura [25] = assay: Insecticidal activity against adult Spodoptera litura in compound-treated castor leaves assessed as adult deformity at 5 ug/cm2 relative to control
Spodoptera litura [26] = assay: Insecticidal activity against third-instar larval stage of Spodoptera litura in compound-treated castor leaves assessed as larval mortality at 10 ug/cm2 relative to control
Spodoptera litura [27] = assay: Insecticidal activity against male adult Spodoptera litura in compound-treated castor leaves assessed as adult longevity time at 10 ug/cm2 (reference value: 9.4 +/- 0.48 days)
Earias vittella [28] = assay: Insecticidal activity against male adult Earias vitella assessed as adult longevity time at 10 ug/cm3 administered through artificial diet containing Abelmoschus esculentus seed powder (reference value: 8.2 +/- 0.4 days)
Spodoptera litura [29] = assay: Insecticidal activity against pupal stage of Spodoptera litura in compound-treated castor leaves assessed as pupal mortality at 5 ug/cm2 relative to control
Earias vittella [30] = assay: Insecticidal activity against third-instar larval stage of Earias vitella assessed as total larval duration time at 10 ug/cm3 administered through artificial diet containing Abelmoschus esculentus seed powder (reference value: 8.2 +/- 0.48 days)
Earias vittella [31] = assay: Insecticidal activity against adult Earias vitella assessed as adult emergence at 5 ug/cm3 administered through artificial diet containing Abelmoschus esculentus seed powder (reference value: 88%)
Earias vittella [32] = assay: Insecticidal activity against female adult Earias vitella assessed as adult longevity time at 10 ug/cm3 administered through artificial diet containing Abelmoschus esculentus seed powder (reference value: 8.6 +/- 0.48 days)
Spodoptera litura [33] = assay: Insecticidal activity against female adult Spodoptera litura in compound-treated castor leaves assessed as adult longevity time at 10 ug/cm2 (reference value: 10 +/- 0.63 days)
Spodoptera litura [34] = assay: Insecticidal activity against third-instar larval stage of Spodoptera litura in compound-treated castor leaves assessed as total larval duration time at 10 ug/cm2 (reference value: 12.4 +/- 0.48 days)
Spodoptera littoralis = assay: Antifeedant activity against Spodoptera littoralis assessed as decrease in diet consumption at 200 ppm after 2 hr by leaf disk assay relative to control; parameters: scale not given: the % may be the effect or the level left
Earias vittella [35] = assay: Insecticidal activity against female adult Earias vitella assessed as adult longevity time at 5 ug/cm3 administered through artificial diet containing Abelmoschus esculentus seed powder (reference value: 8.6 +/- 0.48 days)
Earias vittella [36] = assay: Insecticidal activity against male adult Earias vitella assessed as adult longevity time at 5 ug/cm3 administered through artificial diet containing Abelmoschus esculentus seed powder (reference value: 8.2 +/- 0.4 days)
Earias vittella [37] = assay: Insecticidal activity against pupal stage of Earias vitella assessed as pupal weight at 10 ug/cm3 administered through artificial diet containing Abelmoschus esculentus seed powder (reference value: 88.2 +/- 4.01 mg)
Spodoptera litura [38] = assay: Insecticidal activity against adult Spodoptera litura in compound-treated castor leaves assessed as adult emergence at 5 ug/cm2 relative to control
Spodoptera litura [39] = assay: Insecticidal activity against pupal stage of Spodoptera litura in compound-treated castor leaves assessed as pupal duration time at 5 ug/cm2 (reference value: 9.2 +/- 0.74 days)
Spodoptera litura [40] = assay: Insecticidal activity against pupal stage of Spodoptera litura in compound-treated castor leaves assessed as pupal weight at 5 ug/cm2 (reference value: 302.4 +/- 5.9 mg)

CC(=O)OC[C@@]12[C@@H](OC(C)=O)C[C@@H](C)[C@](C)([C@@H]3C[C@H]4C=CO[C@H]4O3)[C@H]1CC[C@H](OC(C)=O)[C@]21CO1 [3-EPICARYOPTIN]
mortality (Earias vittella [1]): 40%
mortality (Earias vittella [2]): 12%
Time (Earias vittella [3]): 10 days
Time (Earias vittella [4]): 10.2 days
Activity (Earias vittella [5]): 57.4 mg
Activity (Spodoptera litura [6]): 56.8%
Activity (Earias vittella [7]): 8%
Time (Spodoptera litura [8]): 14 days
Activity (Spodoptera litura [9]): 82.6%
Activity (Earias vittella [10]): 52%
Time (Earias vittella [11]): 8.8 days
Activity (Spodoptera litura [12]): 250.2 mg
mortality (Earias vittella [13]): 30%
Activity (Spodoptera litura [14]): 73.4%
mortality at 5 µg/cm2 (Spodoptera litura [15]): 24%
mortality (Earias vittella [16]): 8%
Activity (Earias vittella [17]): 73%
Time (Spodoptera litura [18]): 7.4 days
Activity (Earias vittella [19]): 8%
Activity (Spodoptera litura [20]): 12.8%
Time (Spodoptera litura [21]): 11.8 days
Activity (Earias vittella [22]): 79.76%
mortality at 10 µg/cm2 (Spodoptera litura [23]): 30%
Time (Spodoptera litura [24]): 7.2 days
Activity (Spodoptera litura [25]): 8.8%
mortality at 10 µg/cm2 (Spodoptera litura [26]): 36%
Time (Spodoptera litura [27]): 6.4 days
Time (Earias vittella [28]): 5.6 days
mortality at 5 µg/cm2 (Spodoptera litura [29]): 26.5%
Time (Earias vittella [30]): 10.3 days
Activity (Earias vittella [31]): 60.4%
Time (Earias vittella [32]): 5.8 days
Time (Spodoptera litura [33]): 6 days
Time (Spodoptera litura [34]): 14.5 days
Activity (Spodoptera littoralis): 100%
Time (Earias vittella [35]): 6.2 days
Time (Earias vittella [36]): 5.8 days
Activity (Earias vittella [37]): 53.2 mg
Activity (Spodoptera litura [38]): 64.8%
Time (Spodoptera litura [39]): 11 days
Activity (Spodoptera litura [40]): 261.6 mg
